Experimental data published in ChEMBL document CHEMBL2396535, “Synthesis and biological evaluation of 18F-labled 2-phenylindole derivatives as PET imaging probes for β-amyloid plaques” (Bioorg Med Chem, 2013).

How the values were obtained:
[1] = Ratio of drug level in brain to blood in ICR mouse after 2 mins; type: ADME, tissue-based; conditions: brain and blood, read-out: BBR
Method in brief: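 Male ICR mice (5 weeks) received the ¹⁸F tracer (740–1110 kBq/mL) in saline with 10% EtOH by tail-vein injection. Five mice per time point were sacrificed at 2, 10, 30 and 60 min. Organs were removed, weighed and gamma-counted, and expressed as %ID/g. The ratio is brain %ID/g over blood %ID/g at 2 min.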

Brain = test: Ratio of drug level in brain after 2 mins to drug level in brain after 60 mins in ICR mouse; type: ADME, tissue-based; conditions: in vivo
Method in brief: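 Male normal ICR mice (5 weeks old), n = 5 per time point, received a tail-vein injection of [18F] tracer (740–1110 kBq/mL) in saline containing 10% EtOH. Mice were sacrificed at 2, 10, 30 and 60 min. Organs were removed, weighed and gamma-counted, and data were expressed as %ID/g.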

[2] = biological target: Amyloid-beta precursor protein (Homo sapiens, UniProt P05067); test: Displacement of [125I]IMPY from amyloid beta (1 to 42) (unknown origin) after 3 hrs by gamma counting analysis
Method in brief: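 Test compound ranged over 10^-4 to 10^-8.5 in ethanol, in 0.05% BSA, 1 mL total. Incubation was 3 h at room temperature, then GF/B filtration and gamma counting. IC50 came from three independent experiments, and Ki was derived by Cheng–Prusoff.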

Amyloid-beta precursor protein, sequence (P05067 whole entry): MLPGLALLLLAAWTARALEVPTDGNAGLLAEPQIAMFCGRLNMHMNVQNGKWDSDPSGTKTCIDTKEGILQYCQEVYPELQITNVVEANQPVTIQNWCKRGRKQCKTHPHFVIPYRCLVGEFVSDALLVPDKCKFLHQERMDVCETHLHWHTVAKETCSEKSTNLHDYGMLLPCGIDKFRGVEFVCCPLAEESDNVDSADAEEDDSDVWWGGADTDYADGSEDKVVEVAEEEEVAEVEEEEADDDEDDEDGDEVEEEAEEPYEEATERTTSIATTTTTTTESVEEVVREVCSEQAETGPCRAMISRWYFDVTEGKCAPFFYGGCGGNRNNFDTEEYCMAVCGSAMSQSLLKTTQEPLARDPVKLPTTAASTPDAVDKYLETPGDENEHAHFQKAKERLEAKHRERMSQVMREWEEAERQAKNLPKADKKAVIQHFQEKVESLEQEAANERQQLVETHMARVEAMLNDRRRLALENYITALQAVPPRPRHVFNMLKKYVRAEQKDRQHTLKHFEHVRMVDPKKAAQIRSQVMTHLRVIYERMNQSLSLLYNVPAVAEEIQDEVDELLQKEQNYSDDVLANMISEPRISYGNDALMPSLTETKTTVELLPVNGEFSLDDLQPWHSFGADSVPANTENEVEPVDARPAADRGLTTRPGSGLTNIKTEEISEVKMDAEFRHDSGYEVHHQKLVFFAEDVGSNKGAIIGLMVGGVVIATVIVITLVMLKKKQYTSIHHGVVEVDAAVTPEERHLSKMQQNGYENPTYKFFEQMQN

Row | Compound | Kp at 2 min [1] | Ratio (Brain) | Ki [2] [nM]
1 | CNc1ccc(-c2cc3cc([125I])ccc3[nH]2)cc1 | 0.29 | 1.33 | 
2 | Cn1c(-c2ccc(NCCF)cc2)cc2ccccc21 |  |  | 1030
3 | COc1ccc(-c2cc3cc([125I])ccc3[nH]2)cc1 | 0.59 | 1.82 | 
4 | CN(CCCF)c1ccc(-c2cc3ccccc3[nH]2)cc1 |  |  | 31.5
5 | CN(C)c1ccc(-c2cc3cc([125I])ccc3[nH]2)cc1 | 0.19 | 1.68 | 
